Key:
[1] = system: Mus musculus; assay: Ability of 25 mg/kg of compound to kill M5076 tumor cells in mice is expressed as the log of the tumor cell population at the onset of treatment minus the log of the tumor cell population at the end of treatment; format: functional
Procedure, shortened: (§1)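 M5076 sarcoma, 10^6 cells ip on day 0 in B6C3F1 mice. Drug given ip as a fresh saline suspension every fourth day (days 1, 5, 9, 13). % T/C is median survival of treated versus control mice, counting long-term survivors. Cures are 60-day survivors. Log cell kill is derived from this.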

[2] = system: Mus musculus; assay: Ability of 6.25 mg/kg of compound to kill tumor cells in mice is expressed as the log of the tumor cell population at the onset of treatment minus the log of the tumor cell population at the end of treatment; format: functional
[3] = system: Mus musculus; assay: Ability of 100 mg/kg of compound to kill M5076 tumor cells in mice is expressed as the log of the tumor cell population at the onset of treatment minus the log of the tumor cell population at the end of treatment; format: functional; procedure, shortened: as §1
[4] = system: Mus musculus; assay: The percent of the median survival time of test mice compared to control mice is % T/C which refers to tumor size in this case. It is determined for mice administered with 60 mg/kg compound on day 11 for MX-1 tumor cells; format: functional; conditions: route intraperitoneal
Procedure, shortened: (§2)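 Human MX-1 mammary xenograft, a 1 mm3 (0.5 mg) tumor fragment implanted under the renal capsule of NCR-nu mice on day 0. Drug given ip as a fresh saline suspension on days 1, 5 and 9. Tumor size is assessed on day 11. A negative % T/C is percent shrinkage relative to the initial implant. Survivors in the toxicity group are […].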

[5] = system: Mus musculus; assay: Body Weight Difference (BWD) of test animals administered with 12.5 mg/kg compound is determined on day 5 for P388 tumor cells; format: functional
Procedure, shortened: (§3)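 P388 leukaemia: about 10^6 cells in ascitic fluid inoculated ip on day 0 (CD2F1 mice). Compound given ip in normal saline as a freshly prepared solution or suspension, once daily on days 1–5. Treated-minus-control body weight difference in g, taken as day 5 minus day 1 weight. Groups of six.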

[6] = system: Mus musculus; assay: The toxicity day was evaluated on day 0 for LOX tumor cells of test animals dosed with 200 mg/kg of compound; 3/6; format: functional
[7] = system: Mus musculus; assay: Body weight difference (BWD) of test animals administered with 60 mg/kg compound is determined on […] tumor cells; format: functional
Procedure, shortened: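 MX-1 human mammary xenograft: solid tumour fragment (1 mm3, 0.5 mg) placed as a subrenal capsule implant on day 0 in NCR-nu mice. Fresh saline suspension dosed ip on days 1, 5 and 9. Body weight difference in g (treated minus control) recorded. Assay evaluated on day 11. Six mice per group.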

[8] = system: Mus musculus; assay: The percent of the median survival time of test mice compared to control mice, administered with 25 mg/kg compound on day 5 for L1210 tumor cells; format: functional
Procedure, shortened: (§4)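 L1210 leukemia, 10^5 cells implanted ip on day 0. Drug given ip daily on days 1-5 as a saline suspension freshly prepared before each injection. Read-out is median survival of treated versus control mice (% T/C), and log cell kill is derived from it.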

[9] = system: Mus musculus; assay: The toxicity day was evaluated on day 11 for MX-1 tumor cells of test animals dosed with 60 mg/kg of compound; 6/6; format: functional
Procedure, shortened: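 Human MX-1 mammary tumour (1 mm3, 0.5 mg) implanted under the renal capsule of NCR-nu mice on day 0. Drug was given ip as a freshly made saline suspension on days 1, 5 and 9. Readout is survivors over initial group size.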

[10] = system: Mus musculus; assay: The percent of the median survival time of test mice compared to control mice, administered with 25 mg/kg compound on day 14 for M5076 minus 1 tumor cells; format: functional; procedure, shortened: as §1
[11] = system: Mus musculus; assay: The percent of the median survival time of test mice compared to control mice, administered with 100 mg/kg compound on day 14 for M5076 minus 1 tumor cells; format: functional; procedure, shortened: as §1
[12] = system: Mus musculus; assay: The percent of the median survival time of test mice compared to control mice is determined for mice administered with 50 mg/kg compound; format: functional
[13] = system: Mus musculus; assay: The percent of the median survival time of test mice compared to control mice, administered with 12.5 mg/kg compound on day 5 for L1210 tumor cells; format: functional; procedure, shortened: as §4
[14] = system: Mus musculus; assay: Body Weight Difference (BWD) of test animals administered with 25 mg/kg compound is determined on day 5 for P388 tumor cells; format: functional; procedure, shortened: as §3
[15] = system: Mus musculus; assay: Body weight difference (BWD) of test animals administered with 200 mg/kg compound is determined on day 10 for LOX tumor cells.
[16] = system: Mus musculus; assay: Body weight difference (BWD) of test animals administered with 50 mg/kg compound is determined on day 14 for M5076 minus 1 tumor cells; format: functional
Procedure, shortened: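 M5076 sarcoma: 10^6 cells inoculated ip on day 0 in B6C3F1 mice. Fresh saline suspension dosed ip every fourth day, on days 1, 5, 9 and 13. Body weight difference in g (treated minus control) taken as day 14 minus day 1. Ten mice per group.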

[17] = system: Mus musculus; assay: Body weight difference (BWD) of test animals administered with 25 mg/kg compound is determined on day 10 for LOX tumor cells.
[18] = system: Mus musculus; assay: The percent of the median survival time of test mice compared to control mice is % T/C. It is determined for mice administered with 50 mg/kg compound on day 0 for LOX 1 tumor cells.; format: functional; conditions: route intraperitoneal
[19] = system: Mus musculus; assay: Ability of 100 mg/kg of compound to kill L1210 tumor cells in mice is expressed as the log of the tumor cell population at the onset of treatment minus the log of the tumor cell population at the end of treatment; format: functional; procedure, shortened: as §4
[20] = system: Mus musculus; assay: Body Weight Difference (BWD) of test animals administered with 6.25 mg/kg compound is determined on day 5 for P388 tumor cells; format: functional; procedure, shortened: as §3
[21] = system: Mus musculus; assay: Body weight difference (BWD) of test animals administered with 50 mg/kg compound is determined on day 5 for L1210 tumor cells; format: functional
Procedure, shortened: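 L1210 leukaemia: 10^5 cells implanted ip on day 0 in mice. Freshly prepared saline suspension given ip once daily on days 1–5. Body weight difference in g (treated minus control) taken as day 5 minus day 1. Six animals per dose.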

[22] = system: Mus musculus; assay: Ability of 12.5 mg/kg of compound to kill L1210 tumor cells in mice is expressed as the log of the tumor cell population at the onset of treatment minus the log of the tumor cell population at the end of treatment; format: functional; procedure, shortened: as §4
[23] = system: Mus musculus; assay: Ability of 50 mg/kg of compound to kill M5076 tumor cells in mice is expressed as the log of the tumor cell population at the onset of treatment minus the log of the tumor cell population at the end of treatment; format: functional; procedure, shortened: as §1
[24] = system: Mus musculus; assay: Ability of 200 mg/kg of compound to kill M5076 tumor cells in mice is expressed as the log of the tumor cell population at the onset of treatment minus the log of the tumor cell population at the end of treatment; format: functional; procedure, shortened: as §1
[25] = system: Mus musculus; assay: The toxicity day was evaluated […] for MX-1 tumor cells of test animals dosed with 100 mg/kg of compound; 6/6; format: functional; procedure, shortened: as §2
[26] = system: Mus musculus; assay: The toxicity day was evaluated on day 5 for L1210 tumor cells of test animals dosed with 50 mg/kg of compound; 6/6; format: functional
Procedure, shortened: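 L1210 leukaemia, 10^5 cells, implanted ip on day 0. Freshly prepared saline suspension dosed ip daily on days 1-5. Toxicity evaluated on day 5 as survivors over animals in the initial test group.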

CNC(=O)OCc1nc(SC)n(C)c1COC(=O)NC
KE [1]: -1.51 | KE [2]: -0.83 | KE [3]: -0.34 | T/C [4]: -91% | BWD [5]: -1.2 g | Survivors / animals tested [6]: 3 | BWD [7]: -1.9 g | T/C [8]: 111% | Survivors / animals tested [9]: 6 | T/C [10]: 122% | T/C [11]: 151% | T/C [12]: 184% | T/C [13]: 103% | BWD [14]: -1.4 g | BWD [15]: -11.5 g | BWD [16]: -0.7 g | BWD [17]: -3 g | T/C [18]: 231% | KE [19]: -0.29 | BWD [20]: -0.7 g | BWD [21]: -0.5 g | KE [22]: -2.35 | KE [23]: -1.63 | KE [24]: 0.98 | Survivors / animals tested [25]: 6 | Survivors / animals tested [26]: 6

From ChEMBL document CHEMBL1124663, “Design, synthesis, antineoplastic activity, and chemical properties of bis(carbamate) derivatives of 4,5-bis(hydroxymethyl)imidazole” (J Med Chem, 1989)
